From PubChem BioAssay
PfHsp90 yeast 2: reduces growth (ATP signal) of yeast expressing P. falciparum Hsp90; S. cerevisiae expressing PfHsp90, BacTiter-Glo ATP, 48 h; yeast lacking PDR1 and PDR3 efflux regulators; inhibition, % at 9.4 µM; actives 0.32% (n = 310,000); AID 504621;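 active means every replicate shows inhibition above about 80%, whatever the replicate mean, limit read from the data; inconclusive means mean inhibition reaches the set limit but some replicate falls short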
HSF-1 act: increases HSF-1 driven luciferase reporter signal | actives 1.7% (n = 300,000) | activation, % at 9 µM | NIH3T3-HGL HSF-1 luciferase reporter, MG132, 8 h; 100% = twice DMSO control signal;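 active means mean replicate activation of at least 50% with a set share of replicates each reaching 50%; inconclusive means only one of those two conditions met; inactive means mean below 50% and too few replicates reaching it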
T cruzi repl: blocks replication of Trypanosoma cruzi | T. cruzi beta-gal in NIH3T3, luminescence, 90 h | inhibition, % (test concentration not listed) | actives 1.4% (n = 300,000);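 active means mean inhibition across valid replicates above about 55%, limit read from the data; inconclusive means mean below that limit but half or more replicates reach it; inactive means mean below it, under half of replicates reach it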;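 further: signal also drops with host cell toxicity which is not excluded here; higher percent means less beta-gal luminescence so fewer parasites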
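Test system: β-gal T. cruzi (Tulahuen C4) inside NIH/3T3 cells / Quantity: 5,000 cells/well / Measured by: luminescence from GalScreen with 0.05% NP40, read after 60 min / Medium: DMEM plus 2% FBS / Measure: parasite load inhibition, % / Reagent: Tulahuen C4 trypomastigotes, 5000/well / Schedule: co-culture of at least 90 h after 3 h attachment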
Glyco luc inh: blocks N-linked glycosylation in D54 reporter cells. reporter increase, % at 12.5 µM. actives 0.23% (n = 360,000). D54 ERlucT glycosylation luciferase reporter, 24 h; percent of 100 nM tunicamycin response;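 active means mean luciferase reporter signal, scaled so untreated is 0 and the glycosylation-blocking control 100, at or above a set limit in every replicate; inconclusive means mean reaches the limit but not every replicate does; inactive means mean below the limit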;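 further: luciferase carries N-glycosylation sites so blocking glycosylation raises the light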
PvdQ inh: P. aeruginosa PvdQ acylase inhibition; purified PvdQ acylase, fluorescence plate reader; inhibition, % at 10 µM; actives 0.063% (n = 340,000); AID 488965; in the data active means inhibition above about 30%, passing the limit was not always enough; inconclusive means no clear call, values can overlap the other calls
CaV13 ICDI inh: Primary screen for inhibitors of IQ motif and Ca2+-dependent inactivation inhibitor domain binding in CACNA1D, Förster resonance energy transfer in living cells, …; HEK cells, CFP/YFP FRET ICDI-IQ, plate reader, 10 min; percent FRET-ratio fall versus neutral wells; inhibition, % at 12.3 µM; actives 0.098% (n = 340,000); AID 743397;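 active means mean replicate inhibition of at least 30% and at least 1% of replicates passing that level; inconclusive means only one of the two criteria is met; inactive means neither criterion is met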
Numbers stand for hits. A selection: hits, their analogues and other compounds. The true share with any hit is near 3%.

Results for CN(C(=O)COC(=O)c1ccc(Cl)cc1N)C1CCCCC1 ?
HSF-1 act: 59; T cruzi repl: inactive; Glyco luc inh: inactive; PvdQ inh: inactive; CaV13 ICDI inh: inactive

How did COc1cccc(NC(=S)N2CCn3cccc3C2c2cccnc2)c1 (centres undefined) do in these assays?
HSF-1 act: inactive; T cruzi repl: 76.2; Glyco luc inh: inactive; PvdQ inh: inactive; CaV13 ICDI inh: inactive

Results for CCCCCCCCCCOC(=O)Cn1c(COc2ccc(Cl)cc2)[n+](C)c2ccccc21 ?
PfHsp90 yeast 2: 106; HSF-1 act: inactive; T cruzi repl: inactive; Glyco luc inh: inactive; PvdQ inh: inactive; CaV13 ICDI inh: inactive

Results for CCN(CC)C(=O)Oc1ccc(Br)cc1C(=O)Nc1ccc(F)cc1F ?
PfHsp90 yeast 2: inactive; HSF-1 act: 72; T cruzi repl: inactive; Glyco luc inh: inactive; PvdQ inh: inactive; CaV13 ICDI inh: inactive

Results for Cc1[nH]c2ccccc2c1/C=N/NC(=O)c1cc(-c2ccccc2)n[nH]1 ?
PfHsp90 yeast 2: inactive; HSF-1 act: inactive; Glyco luc inh: inactive; PvdQ inh: inactive; CaV13 ICDI inh: inactive

Results for COc1ccc(C2c3cc(OC)c(OC)cc3CCN2C(=O)c2ccccc2)cc1OC (centres undefined) ?
PfHsp90 yeast 2: inactive; HSF-1 act: inactive; T cruzi repl: inactive; Glyco luc inh: inactive; PvdQ inh: inactive; CaV13 ICDI inh: inactive

What do the screens show for `COc1ccc(N2C(=O)c3n[nH]c(C(C)C)c3C2c2ccc(F)cc2)cc1` (centres undefined)?
CaV13 ICDI inh: inactive

Results for CC(C)(C)C(O)C(Cc1ccccc1Cl)n1cncn1 (centres undefined) ?
PfHsp90 yeast 2: 92; HSF-1 act: inactive; T cruzi repl: inactive; Glyco luc inh: inactive; PvdQ inh: inactive; CaV13 ICDI inh: inactive

How did C[C@@H]1CN([C@@H](C)CO)C(=O)CCCn2cc(nn2)CO[C@H]1CN(C)C(=O)Nc1ccc(N2CCN(C)CC2)cc1 do in these assays?
CaV13 ICDI inh: inactive

What do the screens show for `CCN1CCS/C1=C\C=C\C1=[N+](CC)CCS1`?
PfHsp90 yeast 2: inactive; HSF-1 act: inactive; T cruzi repl: inactive; Glyco luc inh: inactive; PvdQ inh: inactive; CaV13 ICDI inh: 84

How did COC(=O)[C@@H]1CC[C@H](C)[C@@H](c2ccc(C)cc2)N1C(=O)c1ccc(/C=N/OC[C@@H](O)[C@H]2O[C@@H]3OC(C)(C)O[C@@H]3[C@H]2O)cc1 do in these assays?
HSF-1 act: inactive; T cruzi repl: inactive

Results for C=CC[C@]1(c2ccccc2)C(=O)N2C[C@H]3CON(C)[C@H]3C[C@H]2c2ccccc21 ?
CaV13 ICDI inh: inactive

Results for Oc1ccccc1-c1nc(NC2CCCC2)c2ccccc2n1 ?
PfHsp90 yeast 2: 115; HSF-1 act: inactive; T cruzi repl: inactive; Glyco luc inh: inactive; PvdQ inh: inactive; CaV13 ICDI inh: inactive

Results for NC(=O)c1sc2nc(-c3ccco3)ccc2c1N ?
HSF-1 act: inactive; T cruzi repl: inactive; Glyco luc inh: inactive; PvdQ inh: inactive; CaV13 ICDI inh: inactive

How did CCN=C1NC(c2ccccc2)C(C(=O)OC)=C(C)N1Cc1ccc(C(F)(F)F)cc1 (centres undefined) do in these assays?
CaV13 ICDI inh: inactive

What do the screens show for `O=C(NC1=NCCS1)C1CC(=O)N(c2ccc(F)cc2)C1` (centres undefined)?
PfHsp90 yeast 2: inactive; HSF-1 act: 86.8; T cruzi repl: inactive; Glyco luc inh: inactive; PvdQ inh: inactive; CaV13 ICDI inh: inactive

What do the screens show for `Oc1ccc2ccccc2c1/C=N/Nc1nnc(-c2ncc[nH]2)c2ccccc12`?
PfHsp90 yeast 2: 121.5; HSF-1 act: inactive; T cruzi repl: 58.3; Glyco luc inh: inactive; PvdQ inh: inactive; CaV13 ICDI inh: inactive

What do the screens show for `COc1cccc(/C=N/Nc2ccc([N+](=O)[O-])cn2)c1O`?
PfHsp90 yeast 2: 94; HSF-1 act: 96; T cruzi repl: inactive; Glyco luc inh: inactive; PvdQ inh: inactive; CaV13 ICDI inh: inactive
